The source made the active and inactive calls. No cut-off for these calls is given here.

By inhibition is commonly meant the relative decrease from the control value, in per cent.

The target of data set [1] is Calcyclin-binding protein (Homo sapiens) (UniProt Q9HB71). As to the kind of experiment: Binding affinity to CACYBP in human NCI-H23 cells at 1 uM by mass spectrometry based pull down assay. The class given is cell-based.
In data set [2] the target is Kinesin-like protein KIF1A (Homo sapiens) (UniProt Q12756). Kind of data set: Binding affinity to KIF1A in human NCI-H23 cells at 1 uM by mass spectrometry based pull down assay. The class given is cell-based.
Data set [3] deals with Protein arginine N-methyltransferase 5 (Homo sapiens) (UniProt O14744). Kind of data set: Binding affinity to PRMT5 in human NCI-H23 cells at 1 uM by mass spectrometry based pull down assay. In kind it is cell-based.
Sequence of Protein arginine N-methyltransferase 5 (Homo sapiens) (O14744 whole entry): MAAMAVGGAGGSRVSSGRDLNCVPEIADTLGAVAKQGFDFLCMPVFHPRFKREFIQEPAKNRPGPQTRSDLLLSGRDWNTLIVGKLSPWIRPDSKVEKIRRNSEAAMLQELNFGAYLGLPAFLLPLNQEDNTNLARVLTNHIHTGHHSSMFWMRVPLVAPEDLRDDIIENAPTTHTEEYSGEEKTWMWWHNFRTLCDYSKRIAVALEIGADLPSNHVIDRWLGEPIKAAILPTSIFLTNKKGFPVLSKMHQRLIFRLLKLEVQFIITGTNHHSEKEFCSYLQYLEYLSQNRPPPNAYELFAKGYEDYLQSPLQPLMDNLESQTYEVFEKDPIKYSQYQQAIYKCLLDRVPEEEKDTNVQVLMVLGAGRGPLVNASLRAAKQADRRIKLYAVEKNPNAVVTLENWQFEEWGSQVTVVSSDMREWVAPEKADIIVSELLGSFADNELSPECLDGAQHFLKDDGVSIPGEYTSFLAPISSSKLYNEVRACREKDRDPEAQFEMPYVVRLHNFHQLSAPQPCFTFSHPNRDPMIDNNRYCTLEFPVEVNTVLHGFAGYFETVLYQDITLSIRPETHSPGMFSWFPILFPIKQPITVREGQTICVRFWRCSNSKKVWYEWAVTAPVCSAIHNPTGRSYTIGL
In data set [4] the target is ADP/ATP translocase 2 (Homo sapiens) (UniProt P05141). As to the kind of experiment: Binding affinity to SLC25A5 in human NCI-H23 cells at 1 uM by mass spectrometry based pull down assay. The class given is cell-based.
Sequence of ADP/ATP translocase 2 (Homo sapiens) (P05141 whole entry): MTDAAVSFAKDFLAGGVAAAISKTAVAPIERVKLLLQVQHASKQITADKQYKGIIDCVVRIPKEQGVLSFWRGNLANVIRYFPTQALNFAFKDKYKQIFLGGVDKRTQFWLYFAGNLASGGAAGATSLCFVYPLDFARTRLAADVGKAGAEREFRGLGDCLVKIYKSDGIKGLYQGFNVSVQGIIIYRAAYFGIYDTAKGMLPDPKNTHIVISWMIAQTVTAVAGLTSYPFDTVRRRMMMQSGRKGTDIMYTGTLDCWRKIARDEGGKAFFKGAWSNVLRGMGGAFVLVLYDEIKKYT
The target of data set [5] is T1, Serine/threonine-protein kinase Nek9 (Homo sapiens) (UniProt Q8TD19).
T1 sequence (whole entry): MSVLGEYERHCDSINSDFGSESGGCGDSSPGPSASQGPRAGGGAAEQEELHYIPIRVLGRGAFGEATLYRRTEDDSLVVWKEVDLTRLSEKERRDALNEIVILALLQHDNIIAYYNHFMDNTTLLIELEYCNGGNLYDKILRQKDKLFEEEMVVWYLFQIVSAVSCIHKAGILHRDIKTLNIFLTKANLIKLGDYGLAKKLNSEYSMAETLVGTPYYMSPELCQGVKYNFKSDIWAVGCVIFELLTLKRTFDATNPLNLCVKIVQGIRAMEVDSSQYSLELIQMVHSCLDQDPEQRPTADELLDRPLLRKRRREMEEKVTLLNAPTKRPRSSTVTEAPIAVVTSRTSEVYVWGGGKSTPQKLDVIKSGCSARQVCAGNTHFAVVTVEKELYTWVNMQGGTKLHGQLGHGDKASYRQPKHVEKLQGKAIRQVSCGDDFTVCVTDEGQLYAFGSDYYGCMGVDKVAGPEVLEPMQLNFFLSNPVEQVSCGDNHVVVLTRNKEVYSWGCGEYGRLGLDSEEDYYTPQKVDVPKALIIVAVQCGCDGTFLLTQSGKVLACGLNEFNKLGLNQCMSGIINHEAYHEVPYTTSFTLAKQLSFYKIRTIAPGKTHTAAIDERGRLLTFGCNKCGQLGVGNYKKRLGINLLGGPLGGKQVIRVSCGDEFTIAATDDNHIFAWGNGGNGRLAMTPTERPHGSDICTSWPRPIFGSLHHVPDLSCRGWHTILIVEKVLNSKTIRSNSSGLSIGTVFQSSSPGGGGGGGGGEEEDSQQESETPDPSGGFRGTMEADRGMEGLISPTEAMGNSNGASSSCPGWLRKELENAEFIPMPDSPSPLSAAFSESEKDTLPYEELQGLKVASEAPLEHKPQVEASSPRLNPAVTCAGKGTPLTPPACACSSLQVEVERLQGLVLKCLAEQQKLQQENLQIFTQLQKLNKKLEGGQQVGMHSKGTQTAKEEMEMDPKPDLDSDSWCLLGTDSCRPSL
As to the kind of experiment: Binding affinity to NEK9 in human NCI-H23 cells at 1 uM by mass spectrometry based pull down assay. In kind it is cell-based.

Data set [6] addresses Melanoma-associated antigen 4 (Homo sapiens) (UniProt P43358). Kind of data set: Binding affinity to MAGEA4 in human NCI-H23 cells at 1 uM by mass spectrometry based pull down assay. The class given is cell-based.
Data set [7] has as its target V-type proton ATPase subunit B, brain isoform (Homo sapiens) (UniProt P21281). As to the kind of experiment: Binding affinity to ATP6V1B2 in human NCI-H23 cells at 1 uM by mass spectrometry based pull down assay. The class given is cell-based.
Data set [8] deals with Phosphoinositide 3-kinase regulatory subunit 4 (Homo sapiens) (UniProt Q99570). As to the kind of experiment: Binding affinity to PIK3R4 in human NCI-H23 cells at 1 uM by mass spectrometry based pull down assay. The class given is cell-based.
The target of data set [9] is Proteasome activator complex subunit 2 (Homo sapiens) (UniProt Q9UL46). As to the kind of experiment: Binding affinity to PSME2 in human NCI-H358 cells at 1 uM by mass spectrometry based pull down assay. In kind it is cell-based.
In the next data set the target is Tensin-3 (Homo sapiens) (UniProt Q68CZ2). As to the kind of experiment: Binding affinity to TNS3 in human NCI-H358 cells at 1 uM by mass spectrometry based pull down assay. The class given is cell-based.
Sequence of Tensin-3 (Homo sapiens) (Q68CZ2 whole entry): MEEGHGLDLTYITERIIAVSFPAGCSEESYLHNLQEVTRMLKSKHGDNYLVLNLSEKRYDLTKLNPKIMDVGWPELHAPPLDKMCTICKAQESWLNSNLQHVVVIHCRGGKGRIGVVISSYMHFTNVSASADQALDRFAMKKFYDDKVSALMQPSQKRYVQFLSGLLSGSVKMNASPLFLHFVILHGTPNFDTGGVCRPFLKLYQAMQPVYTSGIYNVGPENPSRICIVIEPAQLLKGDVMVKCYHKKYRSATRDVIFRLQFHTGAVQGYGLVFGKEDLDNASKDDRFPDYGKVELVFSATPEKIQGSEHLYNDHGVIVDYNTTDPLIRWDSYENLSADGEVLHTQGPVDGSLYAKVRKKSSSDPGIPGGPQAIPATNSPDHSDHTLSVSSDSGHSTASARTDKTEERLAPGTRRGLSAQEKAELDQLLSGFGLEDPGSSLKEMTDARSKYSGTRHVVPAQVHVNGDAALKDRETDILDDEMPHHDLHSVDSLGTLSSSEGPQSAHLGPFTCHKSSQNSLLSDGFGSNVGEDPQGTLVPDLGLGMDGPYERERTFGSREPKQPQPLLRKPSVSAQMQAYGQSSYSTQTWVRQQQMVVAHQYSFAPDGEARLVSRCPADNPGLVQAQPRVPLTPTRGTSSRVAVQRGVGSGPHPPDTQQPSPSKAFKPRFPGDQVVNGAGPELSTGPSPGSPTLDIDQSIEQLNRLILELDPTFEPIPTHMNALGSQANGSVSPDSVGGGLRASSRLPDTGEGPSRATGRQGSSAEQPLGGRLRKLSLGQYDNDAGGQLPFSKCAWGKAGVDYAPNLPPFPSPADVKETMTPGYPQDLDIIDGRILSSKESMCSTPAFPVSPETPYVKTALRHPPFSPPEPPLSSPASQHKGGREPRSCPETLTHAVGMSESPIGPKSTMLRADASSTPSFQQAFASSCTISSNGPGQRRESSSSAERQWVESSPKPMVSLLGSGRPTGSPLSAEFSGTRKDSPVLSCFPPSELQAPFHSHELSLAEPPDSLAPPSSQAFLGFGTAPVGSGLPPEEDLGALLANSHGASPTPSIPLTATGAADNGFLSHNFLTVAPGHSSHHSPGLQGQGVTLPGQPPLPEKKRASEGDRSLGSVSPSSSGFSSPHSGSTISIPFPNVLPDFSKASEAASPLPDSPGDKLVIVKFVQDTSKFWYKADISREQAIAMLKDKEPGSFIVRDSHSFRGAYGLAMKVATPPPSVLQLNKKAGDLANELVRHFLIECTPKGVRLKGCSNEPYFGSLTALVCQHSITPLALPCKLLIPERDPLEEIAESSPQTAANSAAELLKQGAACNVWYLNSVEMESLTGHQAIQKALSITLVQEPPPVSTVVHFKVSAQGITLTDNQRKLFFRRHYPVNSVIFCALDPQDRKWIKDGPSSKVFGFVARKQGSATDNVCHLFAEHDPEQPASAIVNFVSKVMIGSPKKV
The target of data set [10] is Lysophosphatidylcholine acyltransferase 1 (Homo sapiens) (UniProt Q8NF37). As to the kind of experiment: Binding affinity to LPCAT1 in human NCI-H358 cells at 1 uM by mass spectrometry based pull down assay. In kind it is cell-based.
Sequence of Lysophosphatidylcholine acyltransferase 1 (Homo sapiens) (Q8NF37 whole entry): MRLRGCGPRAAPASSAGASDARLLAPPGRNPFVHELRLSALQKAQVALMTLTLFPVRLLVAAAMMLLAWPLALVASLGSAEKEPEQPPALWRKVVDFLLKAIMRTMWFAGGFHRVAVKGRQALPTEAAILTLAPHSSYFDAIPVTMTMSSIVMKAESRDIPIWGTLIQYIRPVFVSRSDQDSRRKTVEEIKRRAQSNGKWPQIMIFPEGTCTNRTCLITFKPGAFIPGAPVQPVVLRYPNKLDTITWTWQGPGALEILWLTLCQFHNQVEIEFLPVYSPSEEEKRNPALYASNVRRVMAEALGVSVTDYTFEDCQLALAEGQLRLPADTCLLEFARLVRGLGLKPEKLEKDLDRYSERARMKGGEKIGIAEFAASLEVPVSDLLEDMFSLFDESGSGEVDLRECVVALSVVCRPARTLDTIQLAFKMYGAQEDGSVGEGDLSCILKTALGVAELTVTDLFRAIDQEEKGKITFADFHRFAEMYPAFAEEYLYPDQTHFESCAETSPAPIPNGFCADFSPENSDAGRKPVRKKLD
The target of a further data set is Moesin (Homo sapiens) (UniProt P26038). Kind of data set: Binding affinity to MSN in human NCI-H358 cells at 1 uM by mass spectrometry based pull down assay. In kind it is cell-based.
For data set [11], the target named is Tyrosine-protein kinase Fer (Homo sapiens) (UniProt P16591). Kind of data set: Inhibition of FER in human SKCO1 cells at 1 uM after 4 hrs using biotin labeled TSVAVKTCKEDLPQELK probe by mass-spectrometric analysis relative to control. The class given is cell-based.
Sequence of Tyrosine-protein kinase Fer (Homo sapiens) (P16591 whole entry, looked up): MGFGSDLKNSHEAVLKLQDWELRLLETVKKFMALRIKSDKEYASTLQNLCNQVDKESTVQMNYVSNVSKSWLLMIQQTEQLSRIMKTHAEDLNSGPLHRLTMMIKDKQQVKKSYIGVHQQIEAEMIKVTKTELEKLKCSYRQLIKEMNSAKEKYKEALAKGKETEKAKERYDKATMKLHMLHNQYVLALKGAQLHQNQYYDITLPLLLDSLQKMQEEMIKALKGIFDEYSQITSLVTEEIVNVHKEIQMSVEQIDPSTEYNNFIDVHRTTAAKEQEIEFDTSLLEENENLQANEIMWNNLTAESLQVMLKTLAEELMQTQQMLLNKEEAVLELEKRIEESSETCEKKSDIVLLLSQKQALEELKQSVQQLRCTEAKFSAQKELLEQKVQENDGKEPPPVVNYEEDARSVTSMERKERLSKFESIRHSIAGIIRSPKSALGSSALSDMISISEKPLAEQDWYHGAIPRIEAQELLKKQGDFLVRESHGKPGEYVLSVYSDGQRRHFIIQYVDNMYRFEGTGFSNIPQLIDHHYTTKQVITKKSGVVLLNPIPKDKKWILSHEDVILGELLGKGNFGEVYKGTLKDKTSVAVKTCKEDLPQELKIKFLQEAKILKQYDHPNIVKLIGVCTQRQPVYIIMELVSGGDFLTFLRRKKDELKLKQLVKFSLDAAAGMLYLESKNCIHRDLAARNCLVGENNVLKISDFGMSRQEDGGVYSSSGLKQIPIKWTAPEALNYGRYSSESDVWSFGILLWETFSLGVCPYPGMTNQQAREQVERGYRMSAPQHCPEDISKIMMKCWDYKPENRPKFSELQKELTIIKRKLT
The nature of data set [12]: Increase in secretion of basic-FGF in poly(I:C) activated RA patient-derived synovial fibroblasts at 0.6 to 3 uM preincubated for 3 hrs followed by poly(I:C) stimulation measured after 18 hrs by sandwich immunoassay. Particulars: human. Summed up: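 Primary human RA synovial fibroblasts (donor RA2159) seeded at 1000 viable cells/well, grown ~24 h at 37 °C/5% CO2, then starved overnight in basal medium and for a further ~4 h in basal medium with 0.1% BSA. Inhibitor or DMSO given 3 h before stimulation. Supernatants from two adjacent wells pooled as one replicate, biological duplicate. Luminex multiplex panels (48 analytes), diluted 1:3. Mock-supernatant background and spiked-ligand cross-reactivity controls included.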

Sequence of Melanoma-associated antigen 4 (Homo sapiens) (P43358 whole entry, canonical isoform): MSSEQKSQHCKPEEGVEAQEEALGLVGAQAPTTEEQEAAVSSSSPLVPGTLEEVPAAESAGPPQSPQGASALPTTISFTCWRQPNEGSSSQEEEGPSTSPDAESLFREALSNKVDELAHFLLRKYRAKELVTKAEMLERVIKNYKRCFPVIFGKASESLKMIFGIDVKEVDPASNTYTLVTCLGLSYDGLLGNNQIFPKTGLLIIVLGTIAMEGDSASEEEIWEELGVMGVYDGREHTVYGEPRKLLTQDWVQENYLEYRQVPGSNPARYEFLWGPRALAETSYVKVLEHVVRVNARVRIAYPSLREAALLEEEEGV
Sequence of V-type proton ATPase subunit B, brain isoform (Homo sapiens) (P21281 whole entry, canonical isoform): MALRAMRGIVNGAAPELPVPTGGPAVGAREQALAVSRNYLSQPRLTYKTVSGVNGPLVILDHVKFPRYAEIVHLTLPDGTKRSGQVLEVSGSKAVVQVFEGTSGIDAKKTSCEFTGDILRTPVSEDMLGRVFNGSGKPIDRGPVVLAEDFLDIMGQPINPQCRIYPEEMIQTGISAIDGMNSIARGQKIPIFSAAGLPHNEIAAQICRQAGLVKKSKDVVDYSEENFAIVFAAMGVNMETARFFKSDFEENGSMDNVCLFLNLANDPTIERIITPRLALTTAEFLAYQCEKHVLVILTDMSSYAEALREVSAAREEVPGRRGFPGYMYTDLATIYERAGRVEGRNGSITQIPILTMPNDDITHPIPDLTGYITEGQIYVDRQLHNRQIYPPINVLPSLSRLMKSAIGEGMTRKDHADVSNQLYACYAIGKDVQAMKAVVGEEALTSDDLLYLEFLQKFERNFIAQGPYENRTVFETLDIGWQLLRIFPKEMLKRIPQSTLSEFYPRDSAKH
Sequence of Calcyclin-binding protein (Homo sapiens) (Q9HB71 whole entry): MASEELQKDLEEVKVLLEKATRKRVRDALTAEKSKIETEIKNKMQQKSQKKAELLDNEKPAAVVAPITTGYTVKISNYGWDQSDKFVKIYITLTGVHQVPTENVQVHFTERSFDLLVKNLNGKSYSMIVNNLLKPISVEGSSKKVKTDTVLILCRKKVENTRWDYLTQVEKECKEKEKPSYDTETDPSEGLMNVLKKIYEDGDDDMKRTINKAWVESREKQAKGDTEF

For `C=CC(=O)Nc1ccccc1Nc1nc(Nc2ccc(N3CCN(CCOCCOCCOCCNC(=O)CCCC[C@@H]4SC[C@@H]5NC(=O)N[C@@H]54)CC3)cc2)ncc1Cl`, the outcome in data set [1], in data set [2], in data set [3], in data set [4], in data set [5] and in [6] was Active. For the same compound, the outcome (in data set [7]; in data set [8]; in data set [9]; at Tensin-3 (Homo sapiens); in data set [10]; on Moesin (Homo sapiens)) was Active.
As to `C=CC(=O)Nc1ccccc1Nc1nc(Nc2ccc(N3CCN(C)CC3)cc2)ncc1Cl`, the inhibition in [11] was -0.2%.
In the case of `COc1cc(O)c2c(c1)/C=C/C[C@H](O)[C@H](O)C(=O)/C=C\C[C@H](C)OC2=O`, in data set [12], the Activity result is “Non-Toxic”.

Values taken from ChEMBL document CHEMBL4118021, “Studies of TAK1-centered polypharmacology with novel covalent TAK1 inhibitors” (Bioorg Med Chem, 2017).
